Most compounds without a hit are left out; they make up all but 3.1% or so of the library.
miR-122 sensor = blocks miR-122 activity in Huh7 sensor cells; Huh7 miR-122 Renilla luciferase sensor, 48 h; neutral wells = 0, positive control = 100; activation (reporter increase), % at 12.5 µM; 0.3% of 340,000 active; AID 602342;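 active = mean replicate activation score at least 90 and every replicate individually at or above 90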;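 note: higher luciferase means less miR-122 activity so hits act as miR-122 inhibitors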
Cneo AK release = causes C. neoformans cell lysis; lysis activity, % at 15 µM; 0.2% of 360,000 active; adenylate kinase release luminescence, 4 h; normalised: neutral wells 0, clomiphene wells 100;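 active = mean lysis activity across replicates of at least 80%, whatever share of replicates individually reach that level; inactive = mean lysis activity below 80%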
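read-out = cell lysis signal | test system = log-phase Cryptococcus neoformans yeast cells | input = cells at 5 × 10^6 per mL | medium = fresh YPD growth medium | signal = luminescent adenylate kinase detection reagent | timing = 4 h at 37 °C static, read 1 h later | dosing = single dose | controls = Clomiphene as positive lysis control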
E-sel inducer = E-selectin induction on HUVECs; P16581; HUVEC E-selectin immunofluorescence imaging; normalized: neutral wells 0, TNF-alpha wells 100; activation, % at 7.58 µM; 0.37% of 260,000 active; AID 686992;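 active = mean E-selectin-positive cell signal at least 10% of the positive control, reached in at least 60% of replicates, without over 20% cell loss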
Target sequence (P16581 whole entry, looked up): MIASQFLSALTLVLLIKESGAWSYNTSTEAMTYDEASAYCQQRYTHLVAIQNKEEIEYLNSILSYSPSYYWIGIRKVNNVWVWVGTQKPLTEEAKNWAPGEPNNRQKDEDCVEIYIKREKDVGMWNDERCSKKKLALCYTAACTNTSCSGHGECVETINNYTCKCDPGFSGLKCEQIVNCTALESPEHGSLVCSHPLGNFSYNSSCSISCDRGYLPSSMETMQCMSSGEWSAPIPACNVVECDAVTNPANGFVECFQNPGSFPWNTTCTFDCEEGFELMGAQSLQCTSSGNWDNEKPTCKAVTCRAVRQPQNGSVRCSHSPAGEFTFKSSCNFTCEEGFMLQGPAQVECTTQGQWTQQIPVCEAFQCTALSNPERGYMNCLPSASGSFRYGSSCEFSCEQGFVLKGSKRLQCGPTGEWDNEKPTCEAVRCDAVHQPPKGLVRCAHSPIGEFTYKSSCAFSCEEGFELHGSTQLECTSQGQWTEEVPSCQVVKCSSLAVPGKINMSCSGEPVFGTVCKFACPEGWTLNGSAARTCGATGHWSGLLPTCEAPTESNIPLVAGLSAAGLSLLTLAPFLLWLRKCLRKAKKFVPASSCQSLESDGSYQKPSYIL
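Test system – human umbilical vein endothelial cells (HUVEC), E-selectin induction · Input – 3,000 HUVEC seeded per well · Buffer or medium – EGM-2, gelatin · Compound dosing – single-point compound dose · Detection – immunofluorescence imaging · Measure – percent E-selectin-positive cells · Controls – TNF-alpha high, DMSO low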
Ecoli rRNA inh = inhibits bacterial ribosomal RNA function over humanized ribosomes | E. coli WT GFP vs humanized-ribosome RFP mutants, fluorescence, 24 h; stronger effect = lower value; DMSO median 0, no signal -100 | GFP signal change (wild-type ribosome), % (no concentration beside the values) | 1.6% of 350,000 active;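 active = significant combined selectivity score with lowered wild-type GFP, culture density cut under 30%, mutant RFP and density less affected; inactive = any of these conditions unmet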
DENV2 CPE rescue = inhibitors of DENV2 cytopathic effect. 1.7% of 350,000 active. DENV2-infected cells, cytopathic effect rescue, plate reader. AID 651640. CPE inhibition, % at 9.99 µM; in the data active = CPE inhibition above about 20%, passing the limit was not always enough; tested in BHK-21 cells;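 note: 0% = median of neutral control wells and 100% = median of positive control wells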
* hit, by the source's call; ? = inconclusive; . = not tested or not shown; [ ] = another dose, or the depositor's remark.

SMILES	miR-122 sensor	Cneo AK release	E-sel inducer	Ecoli rRNA inh	DENV2 CPE rescue
COc1ccc(-c2nnc3sc(C(C)N4C(=O)c5ccccc5C4=O)nn23)cc1 (stereo not drawn)	-1	-1	1	-45*	8
CC(C)(C)c1cc(C(F)(F)F)n2ncc(-c3ccccc3)c2n1	-4	34	.	14	-3
COc1ccc2c3c(n(C)c2c1)[C@H](CO)N(C)CC31CN(CC2CC2)C1	.	.	0	2	9
O=C(C[C@H]1C=C[C@@H](NS(=O)(=O)c2ccccc2)[C@@H](CO)O1)N1CCc2ccccc2C1	.	-2	0	-6	-1
Cc1ccc(C2c3c(n[nH]c3C)C(=O)N2Cc2ccccc2)cc1 (stereo not drawn)	.	.	0	1	-6
C[C@H](O)C#Cc1ccc([C@H]2[C@@H](CO)N3CCCCN(C(=O)Nc4ccccc4)C[C@@H]23)cc1	0[16.7 µM]	-2	0	2	23*
CCOC(=O)c1cc2c(=Cc3ccc(N(C)C)cc3)c3ccccc3n2[n+]1C	.	.	139*	-53	35*
O=C(c1ccc(F)cc1)N1CCOC(c2nc(-c3ccc(F)cc3)no2)C1 (stereo not drawn)	-5	1	0	-25*	11
C[C@@H]1CCCCO[C@@H](CN(C)C(=O)NC2CCCCC2)[C@H](C)CN([C@@H](C)CO)C(=O)c2cc(NS(=O)(=O)c3cn(C)cn3)ccc2O1	3[16.7 µM]	101*	0	-1	-6
COc1ccc(NC(=O)N2C[C@@H](O)COC[C@@H]3O[C@H](CC(=O)NC4Cc5ccccc5C4)CC[C@H]32)cc1	6[16.7 µM]	-5	0	4	100*
O=C(O)COc1ccc(/C=N/NC(=O)COc2nsnc2N2CCOCC2)cc1	-11	-2	0	8	-7
FC(F)Oc1ccc(NC(=S)Nc2ccc3cn[nH]c3c2)cc1	.	1	0	-25*	9
C[C@H](CO)N1C[C@H](C)[C@H](CN(C)C(=O)NC2CCCCC2)Oc2c(NC(=O)CCCCCC(=O)Nc3ccccc3N)cccc2C1=O	.	.	0	1	.
O=C(/C=C/C(=O)N1CCc2ccccc2C1)N1CCc2ccccc2C1	.	.	0	-22*	1
C=CCN(c1ccc(OC)cc1)S(=O)(=O)c1ccc(Cl)c(C(=O)OCC(=O)c2c(N)n(C)c(=O)n(C)c2=O)c1	-3	0	1	.	0
CNC[C@H]1OCCCC[C@@H](C)Oc2ccc(NS(=O)(=O)c3cn(C)cn3)cc2C(=O)N([C@@H](C)CO)C[C@H]1C	25[16.7 µM]	5	0	3	64*
COc1ccc(C[C@H]2CCn3cc(nn3)COC[C@@H](Cc3ccccc3)NC2=O)cc1	.	.	.	4	.
CCCNC(=O)Nc1ccc2c(c1)C(=O)N(C)C[C@@H](OC)[C@H](C)CN(Cc1ccncc1)[C@@H](C)CO2	0[16.7 µM]	-2	0	0	.
O=C(N[C@@H]1CC[C@@H](CCNS(=O)(=O)c2ccc(Cl)cc2)O[C@@H]1CO)c1ccccn1	14[16.7 µM]	-8	-1	-2	?
O=C(/C=C/c1cccc([N+](=O)[O-])c1)NCCSCc1ccc(Cl)cc1	.	.	.	-20*	-2
COc1cc(CCCN2CCNC[C@H]2Cc2ccc(O)cc2)cc(OC)c1OC	.	0	0	2	3
CN(C)CC(=O)Nc1ccc2c(c1)[C@@H]1C[C@H](CC(=O)NCc3ccc4c(c3)OCO4)O[C@@H](CO)[C@@H]1O2	-5[16.7 µM]	-1	0	3	-1
O=C(COC(=O)c1ccccc1Br)NCCC1=CCCCC1	1	0	5	-51*	-9
CN1[C@H](C(=O)NC2CCCCC2)[C@@H](CO)[C@@H]2Cn3c(ccc(-c4cccc(F)c4)c3=O)[C@@H]21	-6[16.7 µM]	-2	0	6	5
O=C1NC(Cc2ccc(O)cc2)c2nc3ccc(Br)cc3c(=O)n2-c2cc3ccccc3cc21 (stereo not drawn)	-1	-5	.	.	-9
SMILES	miR-122 sensor	Cneo AK release	E-sel inducer	Ecoli rRNA inh	DENV2 CPE rescue
C[C@@H]1CCCCO[C@H](CN(C)C(=O)Nc2ccc3c(c2)OCO3)[C@@H](C)CN([C@H](C)CO)C(=O)c2cc(NS(=O)(=O)c3ccc(Cl)cc3)ccc2O1	-2[16.7 µM]	1	0	-1	25*
COc1ccc(NC(=O)Nc2ccc3c(c2)C(=O)N([C@@H](C)CO)C[C@H](C)[C@H](CN(C)C(=O)Nc2cccc4ccccc24)O3)cc1	-15[16.7 µM]	-2	.	-1	31*
Cc1ccc(Cn2c(NS(=O)(=O)c3ccccc3)nc3ccccc32)cc1	106*	0	.	.	.
COc1ccc2c3c(n(C)c2c1)[C@@H](CO)N(C(=O)c1cccnc1)CC31CCN(C)CC1	.	.	0	5	2
OC[C@H]1[C@@H](c2ccc(C#CC3(O)CCCC3)cc2)[C@@H]2CN(Cc3ccccc3F)CCCCN12	-15[16.7 µM]	0	0	7	41*
C[C@H](CO)N1C[C@H](C)[C@H](CN(C)S(=O)(=O)c2ccc(Cl)cc2)Oc2ccc(NC(=O)C3CC3)cc2CC1=O	1[16.7 µM]	-5	0	-5	6
CCOC(=O)CN1CC23C=CC(O2)C(C(=O)NCCc2ccccc2)C3C1=O (stereo not drawn)	-4	0	.	5	22*
CC(=O)Nc1sc(N/N=C/c2ccc(C)cc2)nc1-c1ccc(C)cc1	.	.	.	-1	16
C=CCn1c(C)nnc1SCC(=O)NC1CCCCC1	-8	1	1	8	-12
COc1ccc(N(CC(=O)NCCSc2ccccc2)S(=O)(=O)c2ccccc2)c(OC)c1	7	-2	0	5	88*
COC(=O)C1CCC(=S)N1C(=O)c1ccccc1 (stereo not drawn)	-6	4	.	3	-3
COCC(=O)N(C)C[C@H]1Oc2ncc(-c3ccccc3F)cc2C(=O)N([C@@H](C)CO)C[C@@H]1C	.	-2	1	3	3
C[C@@H]1CC=CCCNC(=O)[C@H](C)N(C)C(=O)c2ccccc2O1 (mixture of isomers)	.	.	.	3	.
CO[C@H]1CN(C)C(=O)c2cc(NC(=O)c3ccc4c(c3)OCO4)ccc2OC[C@H](C)N(CCC(F)(F)F)C[C@@H]1C	.	.	0	-1	23*
COCC(=O)Nc1ccc2c(c1)[C@H]1C[C@@H](CC(=O)O)O[C@@H](CO)[C@H]1O2	.	.	0	6	43*
N#Cc1c(N)nc2c(c1N)CC(=O)N2c1ccc(Cl)cc1	.	0	.	-31*	-2
Cc1ccc(S(=O)(=O)NCC[C@@H]2CC[C@@H](NC(=O)CCN3CCCCC3)[C@H](CO)O2)cc1	.	2	0	2	-10
O=C1NC(Cc2ccc(O)cc2)c2nc3ccc(Br)cc3c(=O)n2-c2ncccc21 (stereo not drawn)	-6	.	2	-21*	-10
COc1ccc(COC[C@@]23Oc4ccccc4[C@@H](NC(=O)N2C)[C@H]3CO)cc1	.	6	.	.	6
O=C1CN(S(=O)(=O)Cc2ccccc2)C[C@H]2[C@@H](c3ccc(C#Cc4cccnc4)cc3)[C@@H](CO)N12	.	.	0	-2	-1
Cc1noc(C)c1S(=O)(=O)Nc1cccc2c1O[C@H](CN(C)C(=O)NC(C)C)[C@H](C)CN([C@@H](C)CO)C2=O	4[16.7 µM]	51	0	4	88*
CCCCOCCCNC(=O)C[C@@H]1C[C@@]2(C(=O)OCC)CCCC=C2N(CCc2ccc(OC)c(OC)c2)C1=O	.	.	0	-6	28*
O=C(N/N=C/c1ccc(N2CCOCC2)cc1)c1ccccc1NS(=O)(=O)c1cccs1	.	.	5	-40*	-4

High-throughput results as filed in PubChem BioAssay.
